Here are results for 22 molecules from ChEMBL document CHEMBL2321841, “Structure-based drug design and potent anti-cancer activity of tricyclic 5:7:5-fused diimidazo[4,5-d:4',5'-f][1,3]diazepines” (Bioorg Med Chem, 2013).

A value given as a limit tells only on which side of the number the result lay.

Test [1] relates to PC-3. Nature of the test: Cytotoxicity against human PC3 cells after 72 hrs by WST1 assay. The conditions noted are these: PC-3, 72 h. In kind it is functional, cell-based. In a few lines:
(§1)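 Cells were seeded the day before dosing at 0.5–1.7 × 10^3 cells/well in RPMI + 10% FBS. Compounds were dissolved in DMSO (stocks 100–200 mM) and tested at nine concentrations from 100 μM to 5 nM, in 4 replicates per dilution, with experiments repeated 1x or 2x. Exposure was 72 h at 37°C, 5% CO2, against a DMSO vehicle control. WST-1 was then added for 4 h and absorbance read at 450–690 nm.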

The test system of test [2] is OVCAR-3. Kind of test: Cytotoxicity against human OVCAR3 cells after 72 hrs by WST1 assay. In kind it is functional, cell-based. Conditions: OVCAR-3, 72 h. In a few lines:
as §1
(Formazan colour is commonly taken as a measure of viable cells.)

A short description of test [3]: Cytotoxicity against human H460 cells after 72 hrs by WST1 assay. In kind it is functional, cell-based. The conditions noted are these: NCI-H460, 72 h. In a few lines:
as §1

In test [4] the test system is A549. Nature of the test: Cytotoxicity against human A549 cells after 72 hrs by WST1 assay. The class given is functional, cell-based. Conditions: A549, 72 h. Summed up: as §1
Test [5] concerns MCF7. Kind of test: Cytotoxicity against human MCF7 cells after 72 hrs by WST1 assay. In kind it is functional, cell-based. The conditions noted are these: MCF7, 72 h. Summed up:
as §1

The subject of test [6] is MDA-MB-231. Kind of test: Cytotoxicity against human MDA-MB-231 cells after 72 hrs by WST1 assay. The class given is functional, cell-based. The conditions noted are these: MDA-MB-231, 72 h. Summed up:
as §1

Test [7] has as its system MDA-MB-231. Nature of the test: Growth inhibition of human MDA-MB-231 cells at 100 uM after 72 hrs by WST1 assay. The class given is functional. The conditions noted are these: MDA-MB-231, 72 h, read-out: GI. In a few lines: (§2)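 The highest concentration, 100 μM, comes from a nine-point series (100 μM to 5 nM) of DMSO-dissolved compound. Cells were seeded the day before at 0.5–1.7 × 10^3 cells/well in RPMI + 10% FBS, with 4 replicates per dilution. Exposure was 72 h at 37°C, 5% CO2, against a DMSO vehicle control. WST-1 was added for 4 h and absorbance read at 450–690 nm. Growth inhibition by ≤75% was scored as not effective.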

The test system of test [8] is A549. Nature of the test: Growth inhibition of human A549 cells at 100 uM after 72 hrs by WST1 assay. In kind it is functional. The conditions noted are these: A549, 72 h, read-out: GI. In a few lines:
as §2

In test [9] the test system is PC-3. Nature of the test: Growth inhibition of human PC3 cells at 100 uM after 72 hrs by WST1 assay. The class given is functional. The conditions noted are these: PC-3, 72 h, read-out: GI. In a few lines:
as §2

Test [10] relates to OVCAR-3. Kind of test: Growth inhibition of human OVCAR3 cells at 100 uM after 72 hrs by WST1 assay. The conditions noted are these: OVCAR-3, 72 h, read-out: GI. The class given is functional. In a few lines: as §2
In test [11] the test system is MCF7. Kind of test: Growth inhibition of human MCF7 cells at 100 uM after 72 hrs by WST1 assay. The class given is functional. Conditions: MCF7, 72 h, read-out: GI. Summed up: as §2
The nature of test [12]: Growth inhibition of human H460 cells at 100 uM after 72 hrs by WST1 assay. The class given is functional. Conditions: NCI-H460, 72 h, read-out: GI. Summed up: as §2

As to `COc1ccc(Cn2cnc3c4nc(=O)n(Cc5cccc(OC)c5)c-4ncnc32)cc1`, the results for the concentration for half-maximal inhibition (IC50) (with PC-3 [1]; with OVCAR-3 [2]; in test [3]) were 5.15 µM, 2.5 µM and 1.55 µM, respectively.
Consider `COc1ccc(Cn2c3ncnc4c(ncn4Cc4ccc(OC)cc4)c-3nc2=O)cc1`, for which the IC50 in the test on A549 [4] was determined as 2.56 µM; in the test on PC-3 [1], 4.9 µM; with MCF7 [5], 7.59 µM; in test [3] it was 2.87 µM.
On to `COc1ccc(Cn2cnc3c4nc(=O)n(Cc5ccc(F)cc5)c-4ncnc32)cc1`, for which the IC50 was 1.65 µM with A549 [4] and 4.05 µM in the test with MCF7 [5].
`COc1ccc(Cn2cnc3c4nc(=O)n(Cc5ccc(N(C)C)cc5)c-4ncnc32)cc1`: the IC50 in the test on A549 [4] is 8.81 µM; with PC-3 [1], 202 µM; in the test with OVCAR-3 [2], 9.43 µM; with MDA-MB-231 [6], 8.82 µM; in the test with MCF7 [5] it was 15.1 µM; in test [3], 8.44 µM.
On to `COc1ccc(Cn2cnc3c4nc(=O)n(CCN5CCCCC5)c-4ncnc32)cc1`, for which the inhibition of growth at 100 µM (with MDA-MB-231 [7]; in the test with A549 [8]; in the test with PC-3 [9]; with OVCAR-3 [10]; in the test with MCF7 [11]; in test [12]) was at most 75% throughout.
As to `COc1ccc(Cn2cnc3c4nc(=O)n(CCN5CCOCC5)c-4ncnc32)cc1`, the inhibition of growth at 100 µM (in the test with MDA-MB-231 [7]; with A549 [8]; in the test with PC-3 [9]; in the test with OVCAR-3 [10]; in the test on MCF7 [11]; in [12]) was at most 75% throughout.
`COc1ccc(Cn2c3ncnc4c(ncn4Cc4ccc(F)cc4)c-3nc2=O)cc1`: the IC50 in the test with A549 [4] is 4.4 µM; in the test on PC-3 [1], 7.67 µM; in the test on MDA-MB-231 [6], 5.33 µM; with MCF7 [5], 5.87 µM; in [3], 5.06 µM. Also, the inhibition of growth at 100 µM in the test on OVCAR-3 [10] was at most 75%.
For the molecule `COc1ccc(Cn2cnc3c4nc(=O)n(-c5ccccc5)c-4ncnc32)cc1`, the inhibition of growth at 100 µM (in the test with MDA-MB-231 [7]; in the test on A549 [8]; in the test with PC-3 [9]; in the test with OVCAR-3 [10]; in the test with MCF7 [11]; in [12]) was at most 75% each time.
`COc1ccc(Cn2cnc3c4nc(=O)n(-c5ccc(OC)cc5)c-4ncnc32)cc1`: the inhibition of growth at 100 µM (in the test on MDA-MB-231 [7]; in the test on A549 [8]; with PC-3 [9]; in the test with OVCAR-3 [10]; with MCF7 [11]; in test [12]) was at most 75% in each case.
In the case of `COc1ccc(CCn2c3ncnc4c(ncn4Cc4ccc(OC)cc4)c-3nc2=O)cc1`, the inhibition of growth at 100 µM (in the test with MDA-MB-231 [7]; in the test on A549 [8]; in the test with PC-3 [9]; in the test with OVCAR-3 [10]; with MCF7 [11]; in test [12]) was at most 75% each time.
Turning to `CCn1c2ncnc3c(ncn3Cc3ccc(OC)cc3)c-2nc1=O`, the inhibition of growth at 100 µM (in the test on MDA-MB-231 [7]; in the test with A549 [8]; in the test on PC-3 [9]; in the test on OVCAR-3 [10]; in the test with MCF7 [11]; in [12]) was at most 75% each time.
`CCOC(=O)Cn1c2ncnc3c(ncn3Cc3ccc(OC)cc3)c-2nc1=O`: the values for the IC50 (with A549 [4]; in the test on MDA-MB-231 [6]; in [3]) were 33.5 µM, 37 µM and 34.5 µM, respectively. Besides, the inhibition of growth at 100 µM in the test on PC-3 [9], with OVCAR-3 [10] and with MCF7 [11] was at most 75% throughout.
Turning to `COc1ccc(Cn2cnc3c4nc(=O)n(CCCl)c-4ncnc32)cc1`, the IC50 in the test on A549 [4] was 8.63 µM; in the test on PC-3 [1], 9.33 µM; in [3], 7.9 µM. For the same molecule, the inhibition of growth at 100 µM with MDA-MB-231 [7], in the test on OVCAR-3 [10] and in the test with MCF7 [11] was at most 75% each time.
`COc1ccc(Cn2cnc3c4nc(=O)n(Cc5ccccc5OC)c-4ncnc32)cc1`: the inhibition of growth at 100 µM (with MDA-MB-231 [7]; in the test on A549 [8]; in the test with PC-3 [9]; in the test on OVCAR-3 [10]; in the test on MCF7 [11]; in [12]) was at most 75% each time.
Consider `COc1ccc(Cn2c3nc(C)nc4c(ncn4Cc4ccc(OC)cc4)c-3nc2=O)cc1`, for which the inhibition of growth at 100 µM (with MDA-MB-231 [7]; in the test with A549 [8]; with PC-3 [9]; in the test with OVCAR-3 [10]; in the test with MCF7 [11]; in test [12]) was at most 75% in each case.
Regarding `CCc1nc2n(Cc3ccc(OC)cc3)c(=O)nc-2c2ncn(Cc3ccc(OC)cc3)c2n1`, the inhibition of growth at 100 µM (in the test with MDA-MB-231 [7]; in the test on A549 [8]; in the test on PC-3 [9]; with OVCAR-3 [10]; with MCF7 [11]; in test [12]) was at most 75% each time.
`COc1ccc(Cn2c3nc(-c4ccccc4)nc4c(ncn4Cc4ccc(OC)cc4)c-3nc2=O)cc1`: the inhibition of growth at 100 µM (with MDA-MB-231 [7]; in the test with A549 [8]; in the test with PC-3 [9]; in the test on OVCAR-3 [10]; in the test on MCF7 [11]; in test [12]) was at most 75% in each case.
With `COc1ccc(Cn2c3nc(-c4ccc(C)cc4)nc4c(ncn4Cc4ccc(OC)cc4)c-3nc2=O)cc1`, the inhibition of growth at 100 µM (in the test on MDA-MB-231 [7]; in the test with A549 [8]; in the test on PC-3 [9]; with OVCAR-3 [10]; in the test on MCF7 [11]; in test [12]) was at most 75% each time.
As for `COc1ccc(Cn2c3nc(CCC(=O)O)nc4c(ncn4Cc4ccc(OC)cc4)c-3nc2=O)cc1`, the inhibition of growth at 100 µM (in the test with MDA-MB-231 [7]; with A549 [8]; in the test with PC-3 [9]; in the test with OVCAR-3 [10]; in the test with MCF7 [11]; in test [12]) was at most 75% throughout.
Regarding `COc1ccc(Cn2c3nc(CCCC(=O)O)nc4c(ncn4Cc4ccc(OC)cc4)c-3nc2=O)cc1`, the inhibition of growth at 100 µM (in the test on MDA-MB-231 [7]; in the test with A549 [8]; in the test on PC-3 [9]; with OVCAR-3 [10]; in the test with MCF7 [11]; in [12]) was at most 75% each time.
As for `COc1ccc(Cn2c3ncnc4c(ncn4Cc4ccccc4)c-3nc2=O)cc1`, the inhibition of growth at 100 µM (with MDA-MB-231 [7]; with A549 [8]; with PC-3 [9]; in the test with OVCAR-3 [10]; in the test on MCF7 [11]; in test [12]) was at most 75% each time.
On to `CCn1cnc2c3nc(=O)n(Cc4ccc(OC)cc4)c-3ncnc21`, for which the inhibition of growth at 100 µM (with MDA-MB-231 [7]; with A549 [8]; in the test with PC-3 [9]; in the test on OVCAR-3 [10]; with MCF7 [11]; in test [12]) was at most 75% throughout.

For orientation: IC50 means the concentration that gives 50% inhibition. High values mean weaker potency in that assay, low ones greater potency in that assay.
